Measured values pooled from the literature.
Target: Serine/threonine-protein kinase 32A (STK32A, Homo sapiens, UniProt Q8WU08)

SMILES | observed | mode | method | concentration | measurement | value
Nc1ncnc2occ(-c3ccc(NC(=O)Nc4cc(C(F)(F)F)ccc4F)cc3)c12 | cell-free assay |  |  | 20 µM | remaining signal | 3.2%
CN1CCC2(CC1)NC(=O)c1c(c3ccc(Cl)c(Cl)c3n1C)C2C#N (racemic) | thermal stability |  | DSF | 10 µM | ΔTm | -0.4 °C
CN1CC(Oc2cnc(C#N)cc2-c2ccn3nc(NC(=O)C4CC4)cc3c2)C1 | enzyme activity | inhibitor |  | 1 µM | inhibition | 3%
O=C(NC[C@@H]1[C@H]2CN(C(=O)OCc3cc(C(F)(F)F)cc(C(F)(F)F)c3)C[C@@H]12)c1ccc2[nH]nnc2c1 | cell-free assay |  | competition with immobilised ligand | 1 µM | remaining binding | 72%
COc1cc(Cl)c(C(=O)N[C@@H](CN[C@H]2CC[C@@H](N)CC2)Cc2ccc(C#N)cc2)cc1-c1ccc(CN[C@H](C)c2ccc(C)cc2)o1 | enzyme activity | inhibitor |  | 1 µM | remaining activity | 97%
Cc1ccc(C(=O)Nc2ccc(CN3CCN(C)CC3)c(C(F)(F)F)c2)cc1C#Cc1cnc2cccnn12 | cell-free assay |  |  | 23.5 nM | remaining signal | 90%
Cn1c2c(c3ccc(Cl)c(Cl)c31)C(C#N)C1(CCCCC1)NC2=O (racemic) | thermal stability |  | DSF | 10 µM | ΔTm | 0.2 °C
CN(C)c1nccc(-c2cnc3ncccn23)n1 | binding |  |  | 1 µM | remaining binding | 47%
Cn1c2c(Cl)c(Cl)ccc2c2cc(N)[nH]c(=O)c21 | thermal stability |  | DSF | 10 µM | ΔTm | -0.3 °C
Cc1c(C(=O)O)cc(-c2ccc(C3CCNCC3)cc2)c2ccc(-c3ccc(C(F)(F)F)cc3)cc12 | binding |  | competition with immobilised ligand | 1 µM | remaining binding | 89%
